Test results reported in article PMC12541585 (Acta Pharmaceutica Sinica. B, 2025).

Test system: MDA-MB-231 xenograft
Assay: MDA-MB-231 xenograft model
Type: in vivo, BALB/c nude mice
Conditions: immunohistochemical staining of MDA-MB-231 tumors, vs control group
In short: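 Female nude mice received 5×10^6 MDA-MB-231 cells in 100 μL Matrigel/PBS (1:1) subcutaneously into the right flank. At ≥80 mm³, mice were randomised into five groups, each dosed intraperitoneally every three days: test compound at 0.1, 0.5 or 1 mg/kg, paclitaxel 4 mg/kg, or PBS. Excised tumour sections were stained with anti-CXCR4 (1:100, 4 °C overnight), then HRP secondary (30 min) and DAB.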

SMILES: CC(=O)O[C@H]1C(=O)[C@@]2(C)[C@H]([C@H](OC(=O)c3ccccc3)[C@]3(O)C[C@H](OC(=O)[C@H](O)[C@@H](NC(=O)c4ccccc4)c4ccccc4)C(C)=C1C3(C)C)[C@]1(OC(C)=O)CO[C@@H]1C[C@@H]2O [PTX, Paclitaxel]
- proportion of CXCR4-positive cells in tumor tissue: little effect
